We go through 2 compounds from ChEMBL document CHEMBL4024768, “Discovery and Optimization of Thiazolidinyl and Pyrrolidinyl Derivatives as Inhaled PDE4 Inhibitors for Respiratory Diseases” (J Med Chem, 2017).

The structures appear in SMILES notation. pIC50: −log10 of the molar value. Activity calls are given as the source filed them. No cut-off for these calls is given here.

Data set [1] is described as follows: Intrinsic clearance in human hepatocytes assessed per million cells at 1 uM measured after 90 mins by LC-MS/MS analysis. The format is ADME, cell-based, Hepatocyte. The settings on record: read-out: CLH. In a few lines:
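Compound at 1 μM with hepatocytes (1 million cells/mL) in Leibovitz L-15 at 37 °C, in duplicate. Sampled at 0, 10, 20, 30, 60 and 90 min, quenched with ice-cold acetonitrile, centrifuged, and unchanged compound measured by LC−MS/MS. Included 7-ethoxycoumarin and 7-hydroxycoumarin activity controls and cell-free medium controls.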

A short description of data set [2]: Metabolic stability in human lung S9 fraction assessed as compound remaining at 1 uM measured after 60 mins in presence of NADPH by LC-MS/MS analysis. Type of data set: ADME. The following applies: read-out: Stability.
In data set [3] the target is cGMP-inhibited 3',5'-cyclic phosphodiesterase 3A (Homo sapiens, UniProt Q14432). Put plainly: Inhibition of human recombinant PDE3A expressed insect sf9 cells by radiometric assay. An outline of the steps:
(§1)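 Human recombinant PDEs expressed in Sf9 cells, except PDE6 purified from bovine retina. Radiometric two-step method, modified from Thompson and Appleman. Five concentrations in duplicate, starting at 30 μM with 1:10 serial dilution, 1% final DMSO.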

A short description of data set [4]: Intrinsic clearance in human liver microsomes at 1 uM measured after 60 mins in presence NADPH by LC-MS/MS analysis. Type of data set: ADME, microsome. The settings on record: read-out: CLH. In a few lines:
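Compound at 1 μM with human liver microsomes (0.8 mg protein/mL) in Dulbecco's buffer pH 7.4, 1 mM NADPH, 37 °C, in duplicate. Sampled at 0, 5, 10, 20, 30 and 60 min, quenched with ice-cold acetonitrile, and unchanged compound measured by LC−MS/MS. No-NADPH controls; midazolam (1 μM) as phase I control.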

The species entered for data set [5] is Rattus norvegicus. The data set is described as follows: Binding affinity to rat imidazoline I2 receptor. An outline of the steps:
(§2)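 Off-target screening panel of about 400 receptors, enzymes and ion channels, run at 1 μM. Result expressed as % binding.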

Data set [6] deals with Dual specificity calcium/calmodulin-dependent 3',5'-cyclic nucleotide phosphodiesterase 1A (Homo sapiens, UniProt P54750). The data set is described as follows: Inhibition of human recombinant PDE1A expressed insect sf9 cells by radiometric assay. In a few lines:
as §1

Data set [7] concerns the target High affinity cGMP-specific 3',5'-cyclic phosphodiesterase 9A (Homo sapiens, UniProt O76083). The data set is described as follows: Inhibition of human recombinant PDE9A2 expressed insect sf9 cells by radiometric assay. In a few lines:
as §1

Data set [8] concerns Plasma. The data set is described as follows: AUClast in Sprague-Dawley rat plasma at 1 umol/kg, it administered as micronized powder measured up to 24 hrs post dose by electrospray LC-MS analysis. The following applies: inhaled_or_intranasal. Type of data set: ADME, cell-free. An outline of the steps: (§3)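 Sprague-Dawley rats (250−400 g) dosed intratracheally with micronized dry powder blended with coarse lactose, delivered by insufflator under isoflurane anaesthesia. Blood collected in heparinized tubes and spun at 1200g for 15 min. Lung sampled at 0.25, 1, 2, 4, 8, 16 and 24 h, n = 3 per time point.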

Another data set concerns the target Cytochrome P450 2C19 (Homo sapiens, UniProt P33261). Put plainly: Binding affinity to human liver microsomes CYP2C19 at 1 uM. Type of data set: ADME. An outline of the steps:
as §2
(In general: Microsomes from liver hold many membrane-bound enzymes, among them those of drug oxidation.)

For data set [9], the system named is Rattus norvegicus. Put plainly: Anti-inflammatory activity in OVA-induced airway inflammation Brown Norway rat model assessed inhibition of eosinophils recruitment in bronchoalveolar lavage fluid at 0.1 umol/kg administered intratracheally as powder formulation 2 hrs before aerosolized OVA challenge measured at 24 hrs post aerosolized OVA challenge. The format is functional. The following applies: inhaled or nasal. An outline of the steps:
(§4)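 Male Brown Norway rats sensitized i.p. with OVA (1 mg/rat) plus Al(OH)3 (100 mg/rat) in saline on 3 consecutive days. Challenged 2–3 weeks later with nose-only 1% OVA aerosol for 30 min. Lactose-blended dry powder (10 mg/kg total powder) insufflated intratracheally; dose taken from needle weight difference. BAL with 3 × 4 mL HBSS/EDTA/HEPES at 24 h; total and differential counts by automated counter. ED50 from fitted dose–response curve.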

The test system of data set [10] is Plasma. The data set is described as follows: Cmax in Sprague-Dawley rat plasma at 1 umol/kg, it administered as micronized powder measured up to 24 hrs post dose by electrospray LC-MS analysis. The format is ADME, cell-free. Also noted: dose 1 umol/kg. The settings on record: inhaled_or_intranasal. An outline of the steps:
as §3

For data set [11], the system named is Lung. The data set is described as follows: Tlast in Sprague-Dawley rat lung at 1 umol/kg, it administered as micronized powder measured up to 24 hrs post dose by electrospray LC-MS analysis. The format is ADME, tissue-based. The following applies: in vivo, inhaled_or_intranasal. In a few lines:
as §3

Data set [12] deals with Rattus norvegicus. Put plainly: Anti-inflammatory activity in OVA-induced airway inflammation Brown Norway rat model assessed inhibition of inflammatory cell infiltration in bronchoalveolar lavage fluid at 1 umol/kg administered intratracheally as powder formulation 2 hrs before aerosolized OVA challenge measured at 24 hrs post aerosolized OVA challenge. The format is functional. An outline of the steps:
as §4

In data set [13] the test system is Lung. Put plainly: Drug uptake in Sprague-Dawley rat lung at 1 umol/kg, it administered as micronized powder measured at 24 hrs post dose by electrospray LC-MS analysis. The format is ADME, tissue-based. The following applies: in vivo, inhaled_or_intranasal. An outline of the steps: as §3
Data set [14] is described as follows: Inhibition of PDE4 in human PBMC assessed as reduction in LPS-induced TNFalpha release after 18 hrs by quantitative ELISA.
Data set [15] has as its target 3',5'-cyclic-AMP phosphodiesterase 4B (Homo sapiens, UniProt Q07343). The data set is described as follows: Inhibition of human recombinant PDE4B expressed insect sf9 cells by radiometric assay. In a few lines: as §1
The nature of data set [16]: Inhibition of PDE4 in human U937 cell lysates assessed as residual cAMP after 2.5 mins by LANCE assay. (TR-FRET usually uses a lanthanide donor and a delayed reading to cut background.)
The nature of data set [17]: Drug metabolism in human hepatocytes assessed as (S)-1-(3-(dimethylcarbamoyl)phenylsulfonyl)pyrrolidine-2-carboxylic acid metabolite formation at 10 uM after 60 mins by LC-MS/MS analysis. Type of data set: ADME, cell-based, Hepatocyte. The settings on record: 1 h. An outline of the steps:
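Pooled mixed-sex cryopreserved human hepatocytes (1 million cells/mL) in Leibovitz L-15 at 37 °C, compound at 10 μM in duplicate. Sampled at 0 and 60 min. Protein-free supernatant evaporated under nitrogen, reconstituted in mobile phase and analysed by LC−MS/MS. Cell-free medium incubation for 60 min as control.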

Data set [18] concerns the target T1, Sterol O-acyltransferase 1 (Rattus norvegicus) (UniProt O70536).
T1 sequence (whole entry): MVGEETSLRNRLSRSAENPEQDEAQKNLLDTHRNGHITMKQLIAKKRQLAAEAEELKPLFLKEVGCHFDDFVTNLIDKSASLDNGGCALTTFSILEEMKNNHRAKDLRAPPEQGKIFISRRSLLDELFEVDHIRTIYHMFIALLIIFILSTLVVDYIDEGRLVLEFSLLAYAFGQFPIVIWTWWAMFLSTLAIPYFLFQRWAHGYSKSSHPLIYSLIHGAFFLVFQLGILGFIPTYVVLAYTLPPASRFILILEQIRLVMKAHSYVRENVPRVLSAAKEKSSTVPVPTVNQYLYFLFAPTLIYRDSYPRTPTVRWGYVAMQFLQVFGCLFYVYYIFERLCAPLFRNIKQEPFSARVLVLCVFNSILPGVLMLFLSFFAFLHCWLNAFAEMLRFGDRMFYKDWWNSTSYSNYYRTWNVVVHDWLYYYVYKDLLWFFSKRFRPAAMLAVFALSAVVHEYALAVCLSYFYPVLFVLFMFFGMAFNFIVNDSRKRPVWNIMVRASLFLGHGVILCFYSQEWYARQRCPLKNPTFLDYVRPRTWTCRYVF
The data set is described as follows: Binding affinity to rat hepatic Acyl CoA-cholesterol acyltransferase at 1 uM. An outline of the steps:
as §2

Chain of 3',5'-cyclic-AMP phosphodiesterase 4B (Q07343 whole entry): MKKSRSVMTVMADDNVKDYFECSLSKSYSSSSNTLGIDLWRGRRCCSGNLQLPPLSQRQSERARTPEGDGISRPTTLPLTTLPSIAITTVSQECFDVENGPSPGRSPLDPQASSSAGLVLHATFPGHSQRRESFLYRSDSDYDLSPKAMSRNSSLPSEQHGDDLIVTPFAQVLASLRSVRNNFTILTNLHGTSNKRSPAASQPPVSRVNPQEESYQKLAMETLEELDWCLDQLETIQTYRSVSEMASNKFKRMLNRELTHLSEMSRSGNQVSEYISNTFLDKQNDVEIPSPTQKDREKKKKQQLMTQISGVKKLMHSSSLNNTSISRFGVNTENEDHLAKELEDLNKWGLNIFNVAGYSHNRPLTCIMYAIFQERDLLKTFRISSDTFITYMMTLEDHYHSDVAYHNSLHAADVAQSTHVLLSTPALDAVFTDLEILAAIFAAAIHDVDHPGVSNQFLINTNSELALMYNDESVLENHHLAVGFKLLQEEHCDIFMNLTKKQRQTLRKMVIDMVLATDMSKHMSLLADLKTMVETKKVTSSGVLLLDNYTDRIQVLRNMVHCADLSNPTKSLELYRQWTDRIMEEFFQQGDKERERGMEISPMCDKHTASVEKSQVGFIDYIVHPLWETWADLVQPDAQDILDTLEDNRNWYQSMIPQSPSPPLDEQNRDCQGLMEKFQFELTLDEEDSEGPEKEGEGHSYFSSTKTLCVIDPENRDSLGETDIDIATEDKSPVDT
Chain of cGMP-inhibited 3',5'-cyclic phosphodiesterase 3A (Q14432 whole entry): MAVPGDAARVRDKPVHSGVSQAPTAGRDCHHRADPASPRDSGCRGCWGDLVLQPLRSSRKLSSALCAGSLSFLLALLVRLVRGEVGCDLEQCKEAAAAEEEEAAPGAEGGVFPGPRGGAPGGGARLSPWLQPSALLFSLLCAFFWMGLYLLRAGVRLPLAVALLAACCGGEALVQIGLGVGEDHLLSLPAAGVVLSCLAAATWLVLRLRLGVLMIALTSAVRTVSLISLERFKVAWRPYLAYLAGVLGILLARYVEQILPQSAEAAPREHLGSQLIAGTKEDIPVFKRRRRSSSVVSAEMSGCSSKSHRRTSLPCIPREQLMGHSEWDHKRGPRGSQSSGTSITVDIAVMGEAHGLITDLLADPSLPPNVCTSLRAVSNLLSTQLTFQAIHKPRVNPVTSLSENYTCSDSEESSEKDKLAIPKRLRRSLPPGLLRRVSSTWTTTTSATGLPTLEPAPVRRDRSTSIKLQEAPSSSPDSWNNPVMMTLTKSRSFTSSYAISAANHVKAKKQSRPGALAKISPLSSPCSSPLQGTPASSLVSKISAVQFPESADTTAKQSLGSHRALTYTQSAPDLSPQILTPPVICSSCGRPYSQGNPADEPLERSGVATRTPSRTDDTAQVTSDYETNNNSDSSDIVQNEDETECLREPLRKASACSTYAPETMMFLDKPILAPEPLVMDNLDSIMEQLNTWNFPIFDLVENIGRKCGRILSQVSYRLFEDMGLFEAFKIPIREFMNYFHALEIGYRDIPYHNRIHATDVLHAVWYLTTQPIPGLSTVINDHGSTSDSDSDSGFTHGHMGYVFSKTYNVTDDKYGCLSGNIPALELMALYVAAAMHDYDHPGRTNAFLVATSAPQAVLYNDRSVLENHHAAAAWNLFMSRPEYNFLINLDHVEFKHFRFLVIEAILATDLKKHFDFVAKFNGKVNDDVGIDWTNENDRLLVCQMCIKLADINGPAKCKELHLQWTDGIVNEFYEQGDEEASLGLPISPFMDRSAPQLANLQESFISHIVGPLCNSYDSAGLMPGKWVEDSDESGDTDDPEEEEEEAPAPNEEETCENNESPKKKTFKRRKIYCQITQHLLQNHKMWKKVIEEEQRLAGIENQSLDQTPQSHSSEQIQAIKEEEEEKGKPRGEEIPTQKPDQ
Chain of High affinity cGMP-specific 3',5'-cyclic phosphodiesterase 9A (O76083 whole entry): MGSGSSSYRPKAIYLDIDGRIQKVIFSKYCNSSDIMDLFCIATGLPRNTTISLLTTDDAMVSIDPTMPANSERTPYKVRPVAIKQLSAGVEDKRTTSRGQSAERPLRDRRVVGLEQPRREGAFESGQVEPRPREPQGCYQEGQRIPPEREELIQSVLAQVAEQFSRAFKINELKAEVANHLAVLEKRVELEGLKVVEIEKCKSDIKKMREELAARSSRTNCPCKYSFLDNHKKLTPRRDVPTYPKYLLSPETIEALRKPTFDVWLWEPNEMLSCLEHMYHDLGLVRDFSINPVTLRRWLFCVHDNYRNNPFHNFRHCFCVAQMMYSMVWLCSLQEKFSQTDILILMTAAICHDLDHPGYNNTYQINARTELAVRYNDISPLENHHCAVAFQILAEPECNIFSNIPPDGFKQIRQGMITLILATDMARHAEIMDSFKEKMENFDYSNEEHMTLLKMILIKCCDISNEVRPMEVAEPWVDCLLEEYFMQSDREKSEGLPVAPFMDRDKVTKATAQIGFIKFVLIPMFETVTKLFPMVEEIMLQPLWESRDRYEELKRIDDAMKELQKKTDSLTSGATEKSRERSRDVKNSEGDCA
Chain of Dual specificity calcium/calmodulin-dependent 3',5'-cyclic nucleotide phosphodiesterase 1A (P54750 whole entry): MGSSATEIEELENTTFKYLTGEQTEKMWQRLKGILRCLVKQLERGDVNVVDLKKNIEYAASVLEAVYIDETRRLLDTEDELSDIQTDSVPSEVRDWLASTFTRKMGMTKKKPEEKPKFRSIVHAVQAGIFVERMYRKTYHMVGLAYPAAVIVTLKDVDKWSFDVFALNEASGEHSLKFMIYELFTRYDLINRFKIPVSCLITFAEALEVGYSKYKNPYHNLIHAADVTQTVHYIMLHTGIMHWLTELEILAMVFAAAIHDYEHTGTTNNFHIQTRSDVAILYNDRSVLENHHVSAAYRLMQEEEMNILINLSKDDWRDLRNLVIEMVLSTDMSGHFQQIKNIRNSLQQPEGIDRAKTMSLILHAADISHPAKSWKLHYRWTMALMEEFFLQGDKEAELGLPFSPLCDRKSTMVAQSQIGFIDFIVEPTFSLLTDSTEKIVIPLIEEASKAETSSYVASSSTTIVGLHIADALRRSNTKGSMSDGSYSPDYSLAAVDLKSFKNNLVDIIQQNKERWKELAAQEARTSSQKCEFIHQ
Chain of Cytochrome P450 2C19 (P33261 whole entry): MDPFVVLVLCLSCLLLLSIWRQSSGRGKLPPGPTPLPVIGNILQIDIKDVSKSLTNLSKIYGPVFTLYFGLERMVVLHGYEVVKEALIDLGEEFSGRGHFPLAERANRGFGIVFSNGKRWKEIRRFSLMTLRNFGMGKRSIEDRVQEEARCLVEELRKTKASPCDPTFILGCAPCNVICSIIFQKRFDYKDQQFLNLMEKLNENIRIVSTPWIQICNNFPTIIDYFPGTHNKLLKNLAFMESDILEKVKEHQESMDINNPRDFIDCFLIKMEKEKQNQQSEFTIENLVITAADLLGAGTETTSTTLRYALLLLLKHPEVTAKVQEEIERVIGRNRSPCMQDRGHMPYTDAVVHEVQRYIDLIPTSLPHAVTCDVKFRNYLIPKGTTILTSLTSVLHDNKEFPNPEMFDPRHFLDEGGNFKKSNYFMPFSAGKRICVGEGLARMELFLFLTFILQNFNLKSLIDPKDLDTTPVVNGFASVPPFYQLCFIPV

`CN(C)C(=O)c1cccc(S(=O)(=O)N2CCS[C@H]2C(=O)O[C@@H](Cc2c(Cl)c[n+]([O-])cc2Cl)c2ccc(OC(F)F)c(OCC3CC3)c2)c1`: in [1], the hepatocyte CLint at 1 µM was determined as 82.5 µL/min/1e6 cells. The remaining at 1 h, 1 µM in data set [2] turned out to be 70.2%. Besides, the pIC50 in [3] is 5.21; in data set [6] it was 5.13; in [7], under 4.52; in [14] it was 10.72; in data set [15] it was 10.56; in data set [16], 10.28. For the same compound, in data set [4], the microsomal CLint at 1 µM came out at 287 µL/min/mg. Moreover, the results for the Activity in the data set listed under Rattus norvegicus [5] and on Cytochrome P450 2C19 were 60% and 69%, respectively. In the data set on Plasma [8], this compound had an AUClast of 10.38 pmol·h/g. In the data set with Rattus norvegicus [9], this compound yielded an inhibition in vivo at 0.1 µmol/kg of 50%. Besides, the Cmax in the data set with Plasma [10] amounted to 9.8 pmol/g. In addition, the Tlast with Lung [11] came to 24 h. Also, the inhibition result in the data set on Rattus norvegicus [12] is “Active”. The compound further displayed a Drug uptake in the data set on Lung [13] of 0.22 nmol/g.

As for `CN(C)C(=O)c1cccc(S(=O)(=O)N2CCC[C@H]2C(=O)O[C@@H](Cc2c(Cl)c[n+]([O-])cc2Cl)c2ccc(OC(F)F)c(OCC3CC3)c2)c1` (relative stereo), the hepatocyte CLint at 1 µM in data set [1] amounted to 95.5 µL/min/1e6 cells. In addition, the remaining at 1 h, 1 µM in data set [2] came to 71.1%. Moreover, the pIC50 in data set [3] was under 4.52; in [6] it was 4.59; in data set [7] it was under 4.52; in [14] it was 10.49; in data set [15] it was 10.06; in data set [16], 10.42. In addition, the microsomal CLint at 1 µM in [4] is 591 µL/min/mg. In addition, in the data set on Plasma [8], the AUClast worked out at 33.27 pmol·h/g. The same compound had a Cmax in the data set with Plasma [10] of 20.65 pmol/g. Also, the Tlast in the data set on Lung [11] is 24 h. In addition, the Drug metabolism result in data set [17] is listed as “Metabolite_Notdetected”. This compound came in with a Drug uptake in the data set on Lung [13] of 0.128 nmol/g. The same compound gave an Activity in data set [18] of 50%.

By pIC50 is commonly meant the IC50 on a negative log10 scale, so that one unit is a factor of ten. The inhibition in vivo is the change of the read-out against control, counted positive when it falls.
